From ChEMBL document CHEMBL5247578, “Effective synthesis of benzimidazoles-imidazo[1,2-a]pyrazine conjugates: A comparative study of mono-and bis-benzimidazoles for antitumor activity” (Eur J Med Chem, 2019)

Tests used:
[1] = system: A498; test: Antiproliferative activity against human A498 cells assessed as cell growth inhibition at 10 uM incubated for 48 hrs by sulforhodamine B assay relative to control; assay type: functional
Procedure, shortened: (§1)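 Single-dose NCI-60 prescreen at 10^-5 M. Cells in RPMI 1640 with 5% FBS and 2 mM L-glutamine, seeded 5,000–40,000 cells/well with 24 h preincubation, then drug exposure for 48 h at 37 °C under 5% CO2. Growth read by SRB staining of TCA-fixed cells at 515 nm against time-zero and untreated controls. Negative growth values denote cell kill.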

[2] = system: NCI-H522; test: Antiproliferative activity against human NCI-H522 cells assessed as cell growth inhibition at 10 uM incubated for 48 hrs by sulforhodamine B assay relative to control; assay type: functional
Procedure, shortened: (§2)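 NCI-60 single-dose screen at 10^-5 M. Cells grown in RPMI 1640 with 5% FBS and 2 mM L-glutamine, plated at 5,000–40,000 cells/well, and preincubated 24 h. Drug (DMSO stock) added and incubated 48 h at 37 °C, 5% CO2. Adherent cells fixed with cold TCA, stained with 0.4% SRB in 1% acetic acid, dye solubilized in 10 mM trizma base, A515 read. Percent growth taken against time-zero and untreated control.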

[3] = system: SW-620; test: Antiproliferative activity against human SW620 cells assessed as cell growth inhibition at 10 uM incubated for 48 hrs by sulforhodamine B assay relative to control; assay type: functional; procedure, shortened: as §2
[4] = n-Octanol/phosphate buffer partition coefficient, logP of the compound at pH 7.4 incubated for 85 mins by shake-flask method; assay type: physicochemical
Procedure, shortened: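 Octanol–water partition by shake-flask: n-octanol with 0.15 M phosphate buffer pH 7.4 at 10:1 volumes. Buffer-phase absorbance read before mixing, then shaken 50 min and centrifuged at 2500 rpm for 35 min. Buffer absorbance read again; P = (Ai−Af)/Af × Vw/Vo.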

[5] = system: U-251; test: Antiproliferative activity against human U-251 cells assessed as cell growth inhibition at 10 uM incubated for 48 hrs by sulforhodamine B assay relative to control; assay type: functional; procedure, shortened: as §2
[6] = system: UACC-62; test: Antiproliferative activity against human UACC-62 cells assessed as cell growth inhibition at 10 uM incubated for 48 hrs by sulforhodamine B assay relative to control; assay type: functional; procedure, shortened: as §2
[7] = system: RXF 393; test: Antiproliferative activity against human RXF 393 cells assessed as cell growth inhibition at 10 uM incubated for 48 hrs by sulforhodamine B assay relative to control; assay type: functional; procedure, shortened: as §2
[8] = system: EKVX; test: Antiproliferative activity against human EKVX cells assessed as cell growth inhibition at 10 uM incubated for 48 hrs by sulforhodamine B assay relative to control; assay type: functional
Procedure, shortened: (§3)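 NCI-60 one-dose prescreen at 10^-5 M. Cells grown in RPMI 1640 with 5% FBS and 2 mM glutamine, preincubated 24 h, then exposed 48 h at 37 °C. Adherent lines TCA-fixed, SRB-stained, A515 read. Growth percent relative to time-zero and control; negative values mean cell kill.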

[9] = system: HL-60; test: Antiproliferative activity against human HL-60 cells assessed as cell growth inhibition at 10 uM incubated for 48 hrs by sulforhodamine B assay relative to control; assay type: functional; procedure, shortened: as §3
[10] = system: NCI-H460; test: Antiproliferative activity against human NCI-H460 cells assessed as cell growth inhibition at 10 uM incubated for 48 hrs by sulforhodamine B assay relative to control; assay type: functional; procedure, shortened: as §2
[11] = system: KM12; test: Antiproliferative activity against human KM12 cells assessed as cell growth inhibition at 10 uM incubated for 48 hrs by sulforhodamine B assay relative to control; assay type: functional; procedure, shortened: as §2
[12] = system: SNB-75; test: Antiproliferative activity against human SNB-75 cells assessed as cell growth inhibition at 10 uM incubated for 48 hrs by sulforhodamine B assay relative to control; assay type: functional; procedure, shortened: as §2
[13] = system: ACHN; test: Antiproliferative activity against human ACHN cells assessed as cell growth inhibition at 10 uM incubated for 48 hrs by sulforhodamine B assay relative to control; assay type: functional; procedure, shortened: as §1
[14] = system: Hs-578T; test: Antiproliferative activity against human Hs-578T cells assessed as cell growth inhibition at 10 uM incubated for 48 hrs by sulforhodamine B assay relative to control; assay type: functional; procedure, shortened: as §2
[15] = system: HT-29; test: Antiproliferative activity against human HT-29 cells assessed as cell growth inhibition at 10 uM incubated for 48 hrs by sulforhodamine B assay relative to control; assay type: functional; procedure, shortened: as §2
[16] = system: A549; test: Antiproliferative activity against human A549 cells assessed as cell growth inhibition at 10 uM incubated for 48 hrs by sulforhodamine B assay relative to control; assay type: functional; procedure, shortened: as §1
[17] = system: OVCAR-8; test: Antiproliferative activity against human OVCAR-8 cells assessed as cell growth inhibition at 10 uM incubated for 48 hrs by sulforhodamine B assay relative to control; assay type: functional; procedure, shortened: as §2
[18] = system: PC-3; test: Antiproliferative activity against human PC-3 cells assessed as cell growth inhibition at 10 uM incubated for 48 hrs by sulforhodamine B assay relative to control; assay type: functional; procedure, shortened: as §2
[19] = system: OVCAR-5; test: Antiproliferative activity against human OVCAR-5 cells assessed as cell growth inhibition at 10 uM incubated for 48 hrs by sulforhodamine B assay relative to control; assay type: functional; procedure, shortened: as §2
[20] = system: SF-268; test: Antiproliferative activity against human SF-268 cells assessed as cell growth inhibition at 10 uM incubated for 48 hrs by sulforhodamine B assay relative to control; assay type: functional; procedure, shortened: as §2
[21] = system: DU-145; test: Antiproliferative activity against human DU-145 cells assessed as cell growth inhibition at 10 uM incubated for 48 hrs by sulforhodamine B assay relative to control; assay type: functional; procedure, shortened: as §3
[22] = system: OVCAR-3; test: Antiproliferative activity against human OVCAR-3 cells assessed as cell growth inhibition at 10 uM incubated for 48 hrs by sulforhodamine B assay relative to control; assay type: functional; procedure, shortened: as §2
[23] = system: SR; test: Antiproliferative activity against human SR cells assessed as cell growth inhibition at 10 uM incubated for 48 hrs by sulforhodamine B assay relative to control; assay type: functional; procedure, shortened: as §2
[24] = system: M14; test: Antiproliferative activity against human M14 cells assessed as cell growth inhibition at 10 uM incubated for 48 hrs by sulforhodamine B assay relative to control; assay type: functional; procedure, shortened: as §2
[25] = system: SK-MEL-2; test: Antiproliferative activity against human SK-MEL-2 cells assessed as cell growth inhibition at 10 uM incubated for 48 hrs by sulforhodamine B assay relative to control; assay type: functional; procedure, shortened: as §2
[26] = system: MDA-MB-468; test: Antiproliferative activity against human MDA-MB-468 cells assessed as cell growth inhibition at 10 uM incubated for 48 hrs by sulforhodamine B assay relative to control; assay type: functional; procedure, shortened: as §2
[27] = system: RPMI-8226; test: Antiproliferative activity against human RPMI-8226 cells assessed as cell growth inhibition at 10 uM incubated for 48 hrs by sulforhodamine B assay relative to control; assay type: functional; procedure, shortened: as §2
[28] = system: HCT-116; test: Antiproliferative activity against human HCT-116 cells assessed as cell growth inhibition at 10 uM incubated for 48 hrs by sulforhodamine B assay relative to control; assay type: functional; procedure, shortened: as §3
[29] = system: LOX IMVI; test: Antiproliferative activity against human LOX IMVI cells assessed as cell growth inhibition at 10 uM incubated for 48 hrs by sulforhodamine B assay relative to control; assay type: functional; procedure, shortened: as §2
[30] = system: T47D; test: Antiproliferative activity against human T47D cells assessed as cell growth inhibition at 10 uM incubated for 48 hrs by sulforhodamine B assay relative to control; assay type: functional; procedure, shortened: as §2
[31] = system: CCRF-CEM; test: Antiproliferative activity against human CCRF-CEM cells assessed as cell growth inhibition at 10 uM incubated for 48 hrs by sulforhodamine B assay relative to control; assay type: functional; procedure, shortened: as §1

## Brc1ccc(-c2cn3ccnc3c(-c3ccc4ncn(C5CCCCC5)c4c3)n2)cc1
[1]
  inhibition at 10 µM: 20.7%
[2]
  inhibition at 10 µM: 35.5%
[3]
  inhibition at 10 µM: 21.9%
[4]
  logD at 1.417 h: 1.73
[5]
  inhibition at 10 µM: 23.7%
[6]
  inhibition at 10 µM: 46.9%
[7]
  inhibition at 10 µM: 34%
[8]
  inhibition at 10 µM: 16.2%
[9]
  inhibition at 10 µM: 23.2%
[10]
  inhibition at 10 µM: 13.2%
[11]
  inhibition at 10 µM: 23.3%
[12]
  inhibition at 10 µM: 34.5%
[13]
  inhibition at 10 µM: 21.4%
[14]
  inhibition at 10 µM: 24.5%
[15]
  inhibition at 10 µM: 20.9%
[16]
  inhibition at 10 µM: 15.3%
[17]
  inhibition at 10 µM: 13.2%
[18]
  inhibition at 10 µM: 42.4%
[19]
  inhibition at 10 µM: 8.95%
[20]
  inhibition at 10 µM: 15.5%
[21]
  inhibition at 10 µM: 5.66%
[22]
  inhibition at 10 µM: 26.3%
[23]
  inhibition at 10 µM: 60.6%
[24]
  inhibition at 10 µM: 26.9%
[25]
  inhibition at 10 µM: 24.1%
[26]
  inhibition at 10 µM: 33.7%
[27]
  inhibition at 10 µM: 32%
[28]
  inhibition at 10 µM: 31.2%
[29]
  inhibition at 10 µM: 30.7%
[30]
  inhibition at 10 µM: 55%

## c1ccc(Cn2cnc3ccc(-c4nc(-c5ccc6c(c5)ncn6C5CCCCC5)cn5ccnc45)cc32)cc1
[1]
  inhibition at 10 µM: -71.8%
[2]
  inhibition at 10 µM: -35.2%
[3]
  inhibition at 10 µM: 97.8%
[4]
  logD at 1.417 h: 1.61
[5]
  inhibition at 10 µM: -22.8%
[6]
  inhibition at 10 µM: -31.2%
[7]
  inhibition at 10 µM: -76.9%
[8]
  inhibition at 10 µM: -12.2%
[9]
  inhibition at 10 µM: -20.8%
[10]
  inhibition at 10 µM: -20.3%
[11]
  inhibition at 10 µM: -39.4%
[12]
  inhibition at 10 µM: -67.4%
[13]
  inhibition at 10 µM: 80.1%
[14]
  inhibition at 10 µM: 99.6%
[15]
  inhibition at 10 µM: -48.7%
[16]
  inhibition at 10 µM: -5.05%
[17]
  inhibition at 10 µM: 97.5%
[18]
  inhibition at 10 µM: -39.5%
[19]
  inhibition at 10 µM: -29%
[20]
  inhibition at 10 µM: -0.11%
[31]
  inhibition at 10 µM: 94.4%
[21]
  inhibition at 10 µM: -28.2%
[22]
  inhibition at 10 µM: -35.7%
[23]
  inhibition at 10 µM: 94.5%
[24]
  inhibition at 10 µM: -4.44%
[25]
  inhibition at 10 µM: -36.7%
[26]
  inhibition at 10 µM: -35.7%
[27]
  inhibition at 10 µM: -41.2%
[28]
  inhibition at 10 µM: -75.8%
[29]
  inhibition at 10 µM: -87%
[30]
  inhibition at 10 µM: -2.12%

## c1ccc(-c2cn3ccnc3c(-c3ccc4ncn(C5CCCCC5)c4c3)n2)cc1
[1]
  inhibition at 10 µM: 26.1%
[2]
  inhibition at 10 µM: 58.1%
[3]
  inhibition at 10 µM: 9.15%
[4]
  logD at 1.417 h: 1.74
[5]
  inhibition at 10 µM: 37.3%
[6]
  inhibition at 10 µM: 65.7%
[7]
  inhibition at 10 µM: 45%
[8]
  inhibition at 10 µM: 24.2%
[9]
  inhibition at 10 µM: 67.1%
[10]
  inhibition at 10 µM: 37.8%
[11]
  inhibition at 10 µM: 49%
[12]
  inhibition at 10 µM: 44.4%
[13]
  inhibition at 10 µM: 35.9%
[14]
  inhibition at 10 µM: 23.8%
[15]
  inhibition at 10 µM: 48.3%
[16]
  inhibition at 10 µM: 33.3%
[17]
  inhibition at 10 µM: 63.9%
[18]
  inhibition at 10 µM: 92%
[19]
  inhibition at 10 µM: 7.87%
[20]
  inhibition at 10 µM: 21.7%
[31]
  inhibition at 10 µM: 81.2%
[21]
  inhibition at 10 µM: 29.3%
[22]
  inhibition at 10 µM: 41.8%
[23]
  inhibition at 10 µM: 59.8%
[24]
  inhibition at 10 µM: 38.2%
[25]
  inhibition at 10 µM: 16.5%
[26]
  inhibition at 10 µM: 54.4%
[27]
  inhibition at 10 µM: 85.7%
[28]
  inhibition at 10 µM: 59.5%
[29]
  inhibition at 10 µM: 39.6%
[30]
  inhibition at 10 µM: -11.1%
